According to ChEMBL document CHEMBL1154186, “Synthesis, kinase inhibitory potencies, and in vitro antiproliferative evaluation of new Pim kinase inhibitors” (J Med Chem, 2009):

Assays:
[1] = target: Serine/threonine-protein kinase N2 (Homo sapiens) (UniProt Q16513); experiment: Inhibition of PRK2 assessed as residual enzyme activity at 10 uM relative to untreated control
Summary of the method: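 Tris/HCl pH 7.5, EGTA, 2-mercaptoethanol buffer, 30 min, 21 °C, compound at 10 µM. Radioactive phosphate measured on P81 filters. Residual activity as % of uninhibited incubations, duplicates.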

[2] = test system: PC-3; experiment: Antiproliferative activity against human PC3 cells after 48 hrs by resazurin dye reduction assay; format: functional, cell-based; conditions: PC-3, 48 h
Summary of the method: (§1)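 Cells (human fibroblast primary culture, or PC3, DU145 or PA1 cancer lines) were kept as monolayers in Glutamax MEM with Earle's salts, 10% FCS, pyruvate, nonessential amino acids and gentamicin, at 37 °C in 5% CO2. 5×10^3 cells/well adhered for 16 h, then had 48 h continuous drug exposure (20 mM DMSO stock). Resazurin 25 µg/mL for 1 h; fluorescence ex 530/em 590 nm. IC50 from blank-corrected concentration–survival curves versus control wells.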

[3] = target: RAC-beta serine/threonine-protein kinase (Homo sapiens) (UniProt P31751); experiment: Inhibition of PKBbeta assessed as residual enzyme activity at 10 uM relative to untreated control
Summary of the method: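 Assayed with [γ-33P]ATP at 50 µM and 10 mM Mg acetate in 50 mM Tris/HCl pH 7.5, 0.1 mM EGTA, 0.1% 2-mercaptoethanol, 30 min, 21 °C. Phosphoric acid stop, P81 filter capture. ERK2 and Lck are mouse; AMPK is rat. 10 µM compound; % activity remaining relative to control without inhibitor, duplicates.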

[4] = target: Calcium/calmodulin-dependent protein kinase kinase 1 (Homo sapiens) (UniProt Q8N5S9); experiment: Inhibition of CAMKKalpha assessed as residual enzyme activity at 10 uM relative to untreated control
[5] = target: T1, Serine/threonine-protein kinase D1 (Homo sapiens) (UniProt Q15139); experiment: Inhibition of PKD1 assessed as residual enzyme activity at 10 uM relative to untreated control
T1 sequence (whole entry): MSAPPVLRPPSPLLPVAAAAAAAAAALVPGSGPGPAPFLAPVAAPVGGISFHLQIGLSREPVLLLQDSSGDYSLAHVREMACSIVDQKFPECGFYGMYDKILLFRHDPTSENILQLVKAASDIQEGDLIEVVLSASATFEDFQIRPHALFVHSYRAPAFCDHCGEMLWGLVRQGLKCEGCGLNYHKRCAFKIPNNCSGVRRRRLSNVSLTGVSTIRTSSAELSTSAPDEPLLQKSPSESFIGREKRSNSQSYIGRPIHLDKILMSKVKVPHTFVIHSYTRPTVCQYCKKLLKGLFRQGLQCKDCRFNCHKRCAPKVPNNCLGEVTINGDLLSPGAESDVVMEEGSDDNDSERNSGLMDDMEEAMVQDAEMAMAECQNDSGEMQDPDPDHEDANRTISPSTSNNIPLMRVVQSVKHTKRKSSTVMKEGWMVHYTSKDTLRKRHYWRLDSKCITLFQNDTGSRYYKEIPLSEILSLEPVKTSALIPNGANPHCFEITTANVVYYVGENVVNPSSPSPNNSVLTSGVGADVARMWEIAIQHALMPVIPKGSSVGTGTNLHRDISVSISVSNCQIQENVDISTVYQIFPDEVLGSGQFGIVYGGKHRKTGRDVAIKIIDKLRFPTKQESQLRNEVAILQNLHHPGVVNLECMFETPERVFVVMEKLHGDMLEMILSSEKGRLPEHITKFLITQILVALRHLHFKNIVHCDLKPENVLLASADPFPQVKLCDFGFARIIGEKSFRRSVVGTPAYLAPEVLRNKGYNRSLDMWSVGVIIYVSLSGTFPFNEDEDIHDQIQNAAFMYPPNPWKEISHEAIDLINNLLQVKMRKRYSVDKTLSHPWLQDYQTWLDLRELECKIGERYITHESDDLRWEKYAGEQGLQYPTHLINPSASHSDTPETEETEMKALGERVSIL

[6] = target: Mitogen-activated protein kinase 14 (Homo sapiens) (UniProt Q16539); experiment: Inhibition of p38alpha assessed as residual enzyme activity at 10 uM relative to untreated control
Summary of the method: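 p38γ and p38δ MAPK run at 5 µM [γ-33P]ATP, and p38α at 50 µM, each with 10 mM Mg acetate. Buffer 50 mM Tris/HCl pH 7.5, 0.1 mM EGTA, 0.1% 2-mercaptoethanol. 10 µM compound, 30 min at 21 °C. P81 filter capture. Residual activity relative to control, duplicates.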

[7] = test system: DU-145; experiment: Antiproliferative activity against human DU145 cells after 48 hrs by resazurin dye reduction assay; format: functional, cell-based; conditions: DU-145, 48 h; summary of the method: as §1
[8] = test system: PA-1; experiment: Antiproliferative activity against human PA1 cells after 48 hrs by resazurin dye reduction assay; format: functional, cell-based; conditions: PA-1, 48 h; summary of the method: as §1
[9] = Antiproliferative activity against human fibroblasts after 48 hrs by resazurin dye reduction assay; format: cell-based; conditions: Fibroblast; summary of the method: as §1
[10] = target: Serine/threonine-protein kinase Nek7 (Homo sapiens) (UniProt Q8TDX7); experiment: Inhibition of NEK7 assessed as residual enzyme activity at 10 uM relative to untreated control
Summary of the method: (§2)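 Kinases of human origin, except CK1δ, which is rat. Run in 50 mM Tris/HCl pH 7.5, 0.1 mM EGTA, 0.1% 2-mercaptoethanol and 10 mM Mg acetate, with [γ-33P]ATP at 20 µM, 30 min at 21 °C. Acid-stopped and captured on P81 filters. Compound tested at 10 µM; residual % of uninhibited control, duplicate determinations.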

[11] = target: Serine/threonine-protein kinase Chk2 (Homo sapiens) (UniProt O96017); experiment: Inhibition of CHK2 assessed as residual enzyme activity at 10 uM relative to untreated control; summary of the method: as §2
Serine/threonine-protein kinase Chk2 (Homo sapiens), sequence (O96017 whole entry): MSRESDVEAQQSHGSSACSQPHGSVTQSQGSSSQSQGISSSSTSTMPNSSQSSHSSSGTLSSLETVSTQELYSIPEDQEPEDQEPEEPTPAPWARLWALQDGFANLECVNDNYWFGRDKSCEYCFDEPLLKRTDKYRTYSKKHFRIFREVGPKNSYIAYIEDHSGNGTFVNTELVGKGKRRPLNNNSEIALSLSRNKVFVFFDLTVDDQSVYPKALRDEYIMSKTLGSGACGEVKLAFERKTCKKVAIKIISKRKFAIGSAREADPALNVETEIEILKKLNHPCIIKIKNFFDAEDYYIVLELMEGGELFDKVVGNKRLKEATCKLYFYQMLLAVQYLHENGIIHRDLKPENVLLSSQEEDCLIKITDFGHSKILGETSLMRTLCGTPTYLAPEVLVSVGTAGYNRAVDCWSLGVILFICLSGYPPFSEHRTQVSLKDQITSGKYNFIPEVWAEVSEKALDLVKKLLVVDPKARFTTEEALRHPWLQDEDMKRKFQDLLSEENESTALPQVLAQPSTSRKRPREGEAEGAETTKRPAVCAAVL

Mitogen-activated protein kinase 14 (Homo sapiens), sequence (Q16539 whole entry): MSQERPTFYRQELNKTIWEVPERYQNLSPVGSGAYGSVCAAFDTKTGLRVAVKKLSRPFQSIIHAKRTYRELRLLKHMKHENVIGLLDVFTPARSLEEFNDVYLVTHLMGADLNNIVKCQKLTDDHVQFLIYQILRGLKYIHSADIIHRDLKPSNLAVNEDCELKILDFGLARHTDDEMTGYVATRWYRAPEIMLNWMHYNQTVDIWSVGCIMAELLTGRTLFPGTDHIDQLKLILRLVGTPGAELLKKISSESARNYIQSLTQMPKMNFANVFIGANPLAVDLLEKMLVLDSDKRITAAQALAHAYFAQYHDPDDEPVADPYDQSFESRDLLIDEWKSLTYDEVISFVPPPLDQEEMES
Calcium/calmodulin-dependent protein kinase kinase 1 (Homo sapiens), sequence (Q8N5S9 whole entry, looked up): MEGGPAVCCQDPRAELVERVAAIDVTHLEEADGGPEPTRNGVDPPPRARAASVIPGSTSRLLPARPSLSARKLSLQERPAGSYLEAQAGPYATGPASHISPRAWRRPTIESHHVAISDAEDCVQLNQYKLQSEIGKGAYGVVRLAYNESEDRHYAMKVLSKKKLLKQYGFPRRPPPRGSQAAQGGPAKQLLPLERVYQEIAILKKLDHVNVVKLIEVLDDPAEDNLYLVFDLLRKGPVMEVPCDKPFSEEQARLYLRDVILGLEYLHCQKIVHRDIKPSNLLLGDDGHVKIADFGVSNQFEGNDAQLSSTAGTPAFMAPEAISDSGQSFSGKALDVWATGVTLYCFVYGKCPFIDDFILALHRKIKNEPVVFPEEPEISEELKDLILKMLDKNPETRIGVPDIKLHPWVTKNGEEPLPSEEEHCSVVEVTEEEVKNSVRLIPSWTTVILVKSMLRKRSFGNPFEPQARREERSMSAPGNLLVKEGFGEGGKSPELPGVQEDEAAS
Serine/threonine-protein kinase Nek7 (Homo sapiens), sequence (Q8TDX7 whole entry, looked up): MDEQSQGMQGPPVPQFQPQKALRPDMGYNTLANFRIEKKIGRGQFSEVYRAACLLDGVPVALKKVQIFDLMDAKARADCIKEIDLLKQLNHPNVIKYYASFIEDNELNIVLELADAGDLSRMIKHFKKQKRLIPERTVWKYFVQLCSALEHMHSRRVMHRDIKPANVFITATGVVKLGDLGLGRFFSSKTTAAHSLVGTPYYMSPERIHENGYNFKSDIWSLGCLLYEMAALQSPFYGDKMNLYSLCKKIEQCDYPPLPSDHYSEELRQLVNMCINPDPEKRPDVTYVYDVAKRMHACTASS
Serine/threonine-protein kinase N2 (Homo sapiens), sequence (Q16513 whole entry, looked up): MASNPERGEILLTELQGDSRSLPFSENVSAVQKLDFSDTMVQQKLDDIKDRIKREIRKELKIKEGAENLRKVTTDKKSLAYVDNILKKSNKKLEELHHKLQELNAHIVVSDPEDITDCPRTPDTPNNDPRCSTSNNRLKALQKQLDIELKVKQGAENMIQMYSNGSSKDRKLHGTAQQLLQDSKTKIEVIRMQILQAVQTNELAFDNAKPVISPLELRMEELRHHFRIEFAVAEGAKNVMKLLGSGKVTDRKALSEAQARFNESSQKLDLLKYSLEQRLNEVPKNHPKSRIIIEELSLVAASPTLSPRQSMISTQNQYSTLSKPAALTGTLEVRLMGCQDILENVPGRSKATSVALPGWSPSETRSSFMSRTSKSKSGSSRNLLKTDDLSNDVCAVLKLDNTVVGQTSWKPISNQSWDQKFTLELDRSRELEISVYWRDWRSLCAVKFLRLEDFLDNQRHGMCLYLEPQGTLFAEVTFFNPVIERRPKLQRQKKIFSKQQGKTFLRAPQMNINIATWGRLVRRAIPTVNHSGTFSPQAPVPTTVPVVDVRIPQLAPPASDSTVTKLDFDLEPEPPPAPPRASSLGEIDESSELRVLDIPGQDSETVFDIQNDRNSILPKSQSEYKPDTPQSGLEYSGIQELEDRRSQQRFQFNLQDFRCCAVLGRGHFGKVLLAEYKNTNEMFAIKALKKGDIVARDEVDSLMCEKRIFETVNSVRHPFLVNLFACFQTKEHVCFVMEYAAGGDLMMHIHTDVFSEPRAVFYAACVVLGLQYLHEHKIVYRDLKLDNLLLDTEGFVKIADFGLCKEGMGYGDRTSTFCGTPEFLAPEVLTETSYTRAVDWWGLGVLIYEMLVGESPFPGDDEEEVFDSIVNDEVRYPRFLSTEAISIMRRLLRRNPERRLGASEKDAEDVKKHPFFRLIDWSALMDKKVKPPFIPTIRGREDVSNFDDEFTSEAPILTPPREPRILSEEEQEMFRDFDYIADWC
RAC-beta serine/threonine-protein kinase (Homo sapiens), sequence (P31751 whole entry): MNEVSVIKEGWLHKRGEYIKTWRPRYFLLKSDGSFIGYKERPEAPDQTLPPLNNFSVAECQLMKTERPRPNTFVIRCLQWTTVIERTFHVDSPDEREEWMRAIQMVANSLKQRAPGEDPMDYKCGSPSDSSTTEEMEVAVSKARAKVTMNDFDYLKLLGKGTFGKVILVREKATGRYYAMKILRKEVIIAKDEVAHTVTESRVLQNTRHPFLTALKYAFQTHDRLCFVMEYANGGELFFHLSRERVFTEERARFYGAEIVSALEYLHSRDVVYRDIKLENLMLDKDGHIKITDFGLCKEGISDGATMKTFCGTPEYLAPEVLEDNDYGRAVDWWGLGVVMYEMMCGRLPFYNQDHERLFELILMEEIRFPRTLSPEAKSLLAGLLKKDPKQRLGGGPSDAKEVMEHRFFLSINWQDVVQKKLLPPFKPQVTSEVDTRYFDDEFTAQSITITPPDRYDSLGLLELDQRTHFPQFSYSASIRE

Activity [1] [%] | IC50 [2] [µM] | Activity [3] [%] | Activity [4] [%] | Activity [5] [%] | Activity [6] [%] | IC50 [7] [µM] | Activity [10] [%] | Activity [11] [%] | SMILES | IC50 [8] [µM] | IC50 [9] [µM]
31 | 9.5 | 98 | 42 | 28 | 102 | 26 | 89 |  | O=Cc1c[nH]c2c1ccc1c3ccccc3[nH]c12 | 4.5 | 21
95 |  | 107 | 76 | 83 | 108 |  | 96 | 58 | c1ccc2c(c1)[nH]c1c2ccc2cc[nH]c21 |  | 
84 |  | 107 | 92 | 71 | 115 |  | 92 | 73 | c1ccc2c(c1)[nH]c1c3cc[nH]c3ccc21 |  | 
101 |  | 107 | 90 | 87 | 108 |  | 95 | 89 | O=Cc1c[nH]c2ccc3c4ccccc4[nH]c3c12 |  | 
